In ChEMBL document CHEMBL4177624, “Rationally designed hecogenin thiosemicarbazone analogs as novel MEK inhibitors for the control of breast malignancies” (Bioorg Med Chem, 2017):
Calls of active or inactive are those of the source. No cut-off for these calls is given here.

Assays:
[1] = tested on: MCF7; assay: Antiproliferative activity against human MCF7 cells after 72 hrs by MTT assay; format: functional, cell-based; settings: MCF7, 72 h
Summary of the method: (§1)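 Six human breast carcinoma lines of differing molecular and phenotypic character were each exposed to a range of concentrations for 72 h. Proliferation was read by MTT. Results are given as mean percent viability, with IC₅₀ ± SEM calculated per cell line.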

[2] = tested on: MDA-MB-468; assay: Antiproliferative activity against human MDA-MB-468 cells after 72 hrs by MTT assay; format: functional, cell-based; settings: MDA-MB-468, 72 h; summary of the method: as §1
[3] = tested on: MDA-MB-231; assay: Antiproliferative activity against human MDA-MB-231 cells after 72 hrs by MTT assay; format: functional, cell-based; settings: MDA-MB-231, 72 h
Summary of the method: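 MDA-MB-231 triple-negative breast cancer cells were exposed to a range of concentrations for 72 h. Proliferation was read by MTT. Results are given as mean percent viability versus concentration, with IC₅₀ ± SEM calculated from the curve.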

[4] = tested on: T47D; assay: Antiproliferative activity against human T47D cells after 72 hrs by MTT assay; format: functional, cell-based; summary of the method: as §1
[5] = tested on: BT-474; assay: Antiproliferative activity against human BT474 cells after 72 hrs by MTT assay; format: functional, cell-based; settings: BT-474, 72 h; summary of the method: as §1
[6] = tested on: SK-BR-3; assay: Antiproliferative activity against human SKBR3 cells after 72 hrs by MTT assay; format: functional, cell-based; settings: SK-BR-3, 72 h; summary of the method: as §1
[7] = tested on: MCF-10A; assay: Cytotoxicity against human MCF10A cells at 1 to 20 uM by MTT assay; format: cell-based
Summary of the method: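 Immortalized, non-tumorigenic MCF-10A mammary epithelial cells were treated at several concentrations (1-20 μM). Mean percent viability was compared with the matching vehicle control-treated group.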

[8] = tested on: MDA-MB-231; assay: Cytotoxicity against human MDA-MB-231 cells at 10 uM after 24 hrs by LDH release assay relative to control; format: functional
[9] = tested on: MDA-MB-231; assay: Cytotoxicity against human MDA-MB-231 cells at 1.25 uM after 24 hrs by LDH release assay (reference value: 100%); format: functional
Summary of the method: (§2)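 MDA-MB-231 cells were treated at four concentrations. LDH released into the culture medium through damaged plasma membranes was measured with a commercial LDH cytotoxicity kit and expressed as percent cytotoxicity.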

[10] = tested on: MDA-MB-231; assay: Cytotoxicity against human MDA-MB-231 cells at 2.5 uM after 24 hrs by LDH release assay (reference value: 100%); format: functional; summary of the method: as §2
[11] = tested on: MDA-MB-231; assay: Cytotoxicity against human MDA-MB-231 cells at 5 uM after 24 hrs by LDH release assay (reference value: 100%); format: functional; summary of the method: as §2
[12] = tested on: MDA-MB-231; assay: Cytotoxicity against human MDA-MB-231 cells at 10 uM after 24 hrs by LDH release assay (reference value: 100%); format: functional; summary of the method: as §2
[13] = tested on: MDA-MB-231; assay: Antimigratory activity against human MDA-MB-231 cells after 24 hrs by scratch wound-healing assay; format: functional, cell-based
[14] = tested on: MDA-MB-231; assay: Antiinvasive activity against human MDA-MB-231 cells at 5 uM after 24 hrs by cell invasion assay relative to control; format: functional
Summary of the method: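 MDA-MB-231 cells were plated in CultreCoat coated-insert invasion chambers and treated at four concentrations or with vehicle. At 24 h post-plating, non-invading cell density on the upper surface was assessed by microscopy. Percent invasion inhibition relative to vehicle was calculated, and IC₅₀ was derived from the dose-response.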

[15] = tested on: MDA-MB-231; assay: Antiinvasive activity against human MDA-MB-231 cells after 24 hrs by cell invasion assay; format: functional, cell-based; settings: MDA-MB-231, 24 h
Summary of the method: (§3)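 Invasion of MDA-MB-231 cells through extracellular matrix coating in a CultreCoat chamber, four doses, 24 h after plating. Non-invaded cells on the upper surface imaged by microscopy. Percent invasion read against vehicle control; IC50 taken from the dose-response curve.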

[16] = target: T1, Dual specificity mitogen-activated protein kinase kinase; MEK1/2 (Homo sapiens) (UniProt P36507+Q02750); assay: Inhibition of MEK phosphorylation in human MDA-MB-231 cell lysate at 1.5 to 4 uM after 72 hrs by Western blot analysis
T1 sequence (P36507 whole entry, looked up): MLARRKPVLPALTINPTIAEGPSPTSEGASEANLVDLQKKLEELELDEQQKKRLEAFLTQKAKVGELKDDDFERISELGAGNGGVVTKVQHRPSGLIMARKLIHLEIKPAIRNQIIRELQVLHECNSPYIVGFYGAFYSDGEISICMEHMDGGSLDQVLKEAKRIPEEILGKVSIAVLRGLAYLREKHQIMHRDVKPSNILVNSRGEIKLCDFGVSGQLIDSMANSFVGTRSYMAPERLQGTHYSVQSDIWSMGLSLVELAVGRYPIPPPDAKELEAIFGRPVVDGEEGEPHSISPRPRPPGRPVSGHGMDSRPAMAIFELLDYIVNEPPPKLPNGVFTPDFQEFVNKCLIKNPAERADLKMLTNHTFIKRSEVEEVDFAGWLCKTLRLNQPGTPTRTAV
T1 sequence (Q02750 whole entry, looked up): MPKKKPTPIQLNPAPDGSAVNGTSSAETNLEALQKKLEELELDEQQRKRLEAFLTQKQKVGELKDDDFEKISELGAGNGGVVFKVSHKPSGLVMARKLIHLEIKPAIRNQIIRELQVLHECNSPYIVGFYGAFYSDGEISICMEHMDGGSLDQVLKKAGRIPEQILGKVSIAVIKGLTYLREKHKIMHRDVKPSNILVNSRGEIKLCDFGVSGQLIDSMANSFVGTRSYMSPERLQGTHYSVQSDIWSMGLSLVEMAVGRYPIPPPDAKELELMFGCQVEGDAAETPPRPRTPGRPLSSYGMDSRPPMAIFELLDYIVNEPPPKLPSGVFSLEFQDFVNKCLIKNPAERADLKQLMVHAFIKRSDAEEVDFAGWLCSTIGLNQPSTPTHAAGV
Summary of the method: (§4)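 MDA-MB-231 cells treated with two doses or vehicle, then lysed. Western blot of phosphorylated MEK, ERK (MAPK) and MSK, each compared with vehicle control.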

[17] = tested on: MDA-MB-231; assay: Antitumor activity against human GFP-fused MDA-MB-231 cells xenografted in Foxn1nu/Foxn1+ mouse assessed as tumor growth inhibition at 10 mg/kg, ip administered 3 times per week for 28 days relative to control; format: functional; settings: MDA-MB-231, ip, 672 h, read-out: TGI
Summary of the method: (§5)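 Athymic nude Foxn1nu/Foxn1+ mice given orthotopic MDA-MB-231/GFP implants. Once tumors were palpable (5-day latency), mice received 10 mg/kg ip three times weekly for 28 days; controls got vehicle. Tumor volume tracked by caliper, giving percent growth inhibition at study end. Body weight checked at each dose and toxicity signs observed.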

[18] = tested on: Mus musculus; assay: Toxicity in Foxn1nu/Foxn1+ mouse xenografted with human GFP-fused MDA-MB-231 cells assessed as reduction in body weight at 10 mg/kg, ip administered 3 times per week for 28 days relative to control; format: organism-based; settings: in vivo, 672 h; summary of the method: as §5
[19] = target: T1, Dual specificity mitogen-activated protein kinase kinase; MEK1/2 (Homo sapiens); assay: Inhibition of MEK in human MDA-MB-231 cell lysate assessed as reduction in MAPK phosphorylation at 1.5 to 4 uM after 72 hrs by Western blot analysis; summary of the method: as §4
[20] = target: T1, Dual specificity mitogen-activated protein kinase kinase; MEK1/2 (Homo sapiens); assay: Inhibition of MEK in human MDA-MB-231 cell lysate assessed as reduction in MSK phosphorylation at 1.5 to 4 uM after 72 hrs by Western blot analysis; summary of the method: as §4
[21] = tested on: MDA-MB-231; assay: Cytotoxicity against human MDA-MB-231 cells at 100 uM after 24 hrs by LDH release assay relative to control; format: functional
Summary of the method: (§6)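 LDH release kit on MDA-MB-231 cells at four doses. LDH in the culture medium used as the marker of plasma membrane damage, expressed as percent cytotoxicity.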

[22] = tested on: MDA-MB-231; assay: Cytotoxicity against human MDA-MB-231 cells at 25 uM after 24 hrs by LDH release assay (reference value: 100%); format: functional; summary of the method: as §6
[23] = tested on: MDA-MB-231; assay: Cytotoxicity against human MDA-MB-231 cells at 50 uM after 24 hrs by LDH release assay (reference value: 100%); format: functional; summary of the method: as §6
[24] = tested on: MDA-MB-231; assay: Cytotoxicity against human MDA-MB-231 cells at 75 uM after 24 hrs by LDH release assay (reference value: 100%); format: functional; summary of the method: as §6
[25] = tested on: MDA-MB-231; assay: Cytotoxicity against human MDA-MB-231 cells at 100 uM after 24 hrs by LDH release assay (reference value: 100%); format: functional; summary of the method: as §6
[26] = tested on: MDA-MB-231; assay: Antimigratory activity against human MDA-MB-231 cells at 10 to 80 uM after 24 hrs by scratch wound-healing assay; format: functional, cell-based
[27] = tested on: MDA-MB-231; assay: Antiinvasive activity against human MDA-MB-231 cells at 80 uM after 24 hrs by cell invasion assay relative to control; format: functional; summary of the method: as §3

SMILES | IC50 [1] [µM] | IC50 [2] [µM] | IC50 [3] [µM] | IC50 [4] [µM] | IC50 [5] [µM] | IC50 [6] [µM] | further results
Cc1ccccc1NC(=S)N/N=C1\C[C@H]2[C@@H](CC[C@H]3C[C@@H](O)CC[C@@]32C)[C@@H]2C[C@@H]3O[C@]4(CC[C@@H](C)CO4)[C@@H](C)[C@@H]3[C@@]12C | 2.1 | 2.4 | 1.9 | 3 | 2.6 | 2.3 | Activity [7]: Non-Toxic; Activity [8]: 5.9%; Activity [9]: 0.74%; Activity [10]: 1.27%; Activity [11]: 1.8%; Activity [12]: 5.94%; Activity [13]: Dose-dependent effect; IC50 ([13]; MDA-MB-231, 24 h): 2500 nM; Activity [14]: 92.4%; IC50 [15]: 2.2 µM; inhibition [16]: Active; inhibition in vivo at 10 mg/kg [17]: 78.1%; Activity [18]: Non-Toxic; inhibition [19]: Active; inhibition [20]: Active
C[C@@H]1CC[C@@]2(OC1)O[C@H]1C[C@H]3[C@@H]4CC[C@H]5C[C@@H](O)CC[C@]5(C)[C@H]4C/C(=N\NC(=S)Nc4ccc(F)cc4)[C@]3(C)[C@H]1[C@@H]2C | 4 | 4.2 | 5 | 5.9 | 6.3 | 4.5 | –
C[C@@H]1CC[C@@]2(OC1)O[C@H]1C[C@H]3[C@@H]4CC[C@H]5C[C@@H](O)CC[C@]5(C)[C@H]4C/C(=N\NC(=S)Nc4ccc(Cl)cc4)[C@]3(C)[C@H]1[C@@H]2C | 12 | 12.8 | 11.5 | 15.1 | 11.8 | 14.8 | –
Cc1cccc(C)c1NC(=S)N/N=C1\C[C@H]2[C@@H](CC[C@H]3C[C@@H](O)CC[C@@]32C)[C@@H]2C[C@@H]3O[C@]4(CC[C@@H](C)CO4)[C@@H](C)[C@@H]3[C@@]12C | 2.5 | 2.8 | 2.3 | 4.2 | 3.2 | 2.9 | –
C[C@@H]1CC[C@@]2(OC1)O[C@H]1C[C@H]3[C@@H]4CC[C@H]5C[C@@H](O)CC[C@]5(C)[C@H]4C/C(=N\NC(=S)Nc4cc(C(F)(F)F)cc(C(F)(F)F)c4)[C@]3(C)[C@H]1[C@@H]2C | 8 | 8.2 | 7.3 | 11 | 10.8 | 8.6 | –
COc1ccccc1NC(=S)N/N=C1\C[C@H]2[C@@H](CC[C@H]3C[C@@H](O)CC[C@@]32C)[C@@H]2C[C@@H]3O[C@]4(CC[C@@H](C)CO4)[C@@H](C)[C@@H]3[C@@]12C | 7.1 | 7.5 | 6.8 | 10.2 | 8.8 | 7.5 | –
C[C@@H]1CC[C@@]2(OC1)O[C@H]1C[C@H]3[C@@H]4CC[C@H]5C[C@@H](O)CC[C@]5(C)[C@H]4C/C(=N\NC(=S)Nc4ccc(Oc5ccccc5)cc4)[C@]3(C)[C@H]1[C@@H]2C | 27 | 30.8 | 28.1 | > 40 | 31.2 | 29 | –
C[C@@H]1CC[C@@]2(OC1)O[C@H]1C[C@H]3[C@@H]4CC[C@H]5C[C@@H](O)CC[C@]5(C)[C@H]4CC(=O)[C@]3(C)[C@H]1[C@@H]2C | 31 | 35.2 | 28.7 | 36.6 | 38.2 | 33.3 | Activity [21]: 27.8%; Activity [22]: 0.04%; Activity [23]: 2.72%; Activity [24]: 10.3%; Activity [25]: 27.8%; Activity [26]: Active; Activity [27]: 86.2%; IC50 [15]: 37.1 µM; inhibition [16]: Active; inhibition in vivo at 10 mg/kg [17]: 57.4%; Activity [18]: Non-Toxic; inhibition [19]: Active; inhibition [20]: Active

Continued, in another order:

IC50 [1] [µM] | IC50 [2] [µM] | IC50 [3] [µM] | IC50 [4] [µM] | IC50 [5] [µM] | IC50 [6] [µM] | SMILES | further results
> 40 | > 40 | > 40 | > 40 | > 40 | > 40 | C[C@@H]1CC[C@@]2(OC1)O[C@H]1C[C@H]3[C@@H]4CC[C@H]5C[C@@H](OC(=O)c6ccccc6Cl)CC[C@]5(C)[C@H]4CC(=O)[C@]3(C)[C@H]1[C@@H]2C | –
9.7 | 10.9 | 10 | 13 | 12 | 9.8 | C[C@@H]1CC[C@@]2(OC1)O[C@H]1C[C@H]3[C@@H]4CC[C@H]5C[C@@H](O)CC[C@]5(C)[C@H]4C/C(=N\NC(=O)Nc4cccc(Cl)c4)[C@]3(C)[C@H]1[C@@H]2C | –
10.4 | 11.9 | 9.2 | 13.5 | 11.9 | 12 | C[C@@H]1CC[C@@]2(OC1)O[C@H]1C[C@H]3[C@@H]4CC[C@H]5C[C@@H](O)CC[C@]5(C)[C@H]4C/C(=N\NC(=O)Nc4ccccc4)[C@]3(C)[C@H]1[C@@H]2C | –
32.4 | > 40 | 25.3 | > 40 | > 40 | 34.9 | C[C@@H]1CC[C@@]2(OC1)O[C@H]1C[C@H]3[C@@H]4CC[C@H]5C[C@@H](OC(=O)c6ccc([N+](=O)[O-])cc6)CC[C@]5(C)[C@H]4CC(=O)[C@]3(C)[C@H]1[C@@H]2C | –
> 40 | > 40 | > 40 | > 40 | > 40 | > 40 | C[C@@H]1CC[C@@]2(OC1)O[C@H]1C[C@H]3[C@@H]4CC[C@H]5C[C@@H](OC(=O)c6cccc(C(F)(F)F)c6)CC[C@]5(C)[C@H]4CC(=O)[C@]3(C)[C@H]1[C@@H]2C | –
30.3 | 34.2 | 29.1 | 37.8 | 36.3 | 33.4 | C[C@@H]1CC[C@@]2(OC1)O[C@H]1C[C@H]3[C@@H]4CC[C@H]5C[C@@H](OC(=O)c6ccccc6)CC[C@]5(C)[C@H]4CC(=O)[C@]3(C)[C@H]1[C@@H]2C | –
33.2 | 32.6 | 25.7 | > 40 | 35 | 34.7 | C[C@@H]1CC[C@@]2(OC1)O[C@H]1C[C@H]3[C@@H]4CC[C@H]5C[C@@H](OC(=O)c6ccc(C#N)cc6)CC[C@]5(C)[C@H]4CC(=O)[C@]3(C)[C@H]1[C@@H]2C | –
